hIAP activ – human IAP activators, primary screen, biochemical, luminescence, uHTS; Intestinal-type alkaline phosphatase (Homo sapiens), P09923; purified human IAP, CDP-Star luminescence, 30 min; stronger effect = higher value; 1 = vehicle-only enzyme, 0 = enzyme-free background; activation factor at 10 µM; hit rate 0.16% among 330,000;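 active = activation factor of the enzyme at least 2-fold when tested at 20 µM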
Target sequence (P09923 whole entry, looked up): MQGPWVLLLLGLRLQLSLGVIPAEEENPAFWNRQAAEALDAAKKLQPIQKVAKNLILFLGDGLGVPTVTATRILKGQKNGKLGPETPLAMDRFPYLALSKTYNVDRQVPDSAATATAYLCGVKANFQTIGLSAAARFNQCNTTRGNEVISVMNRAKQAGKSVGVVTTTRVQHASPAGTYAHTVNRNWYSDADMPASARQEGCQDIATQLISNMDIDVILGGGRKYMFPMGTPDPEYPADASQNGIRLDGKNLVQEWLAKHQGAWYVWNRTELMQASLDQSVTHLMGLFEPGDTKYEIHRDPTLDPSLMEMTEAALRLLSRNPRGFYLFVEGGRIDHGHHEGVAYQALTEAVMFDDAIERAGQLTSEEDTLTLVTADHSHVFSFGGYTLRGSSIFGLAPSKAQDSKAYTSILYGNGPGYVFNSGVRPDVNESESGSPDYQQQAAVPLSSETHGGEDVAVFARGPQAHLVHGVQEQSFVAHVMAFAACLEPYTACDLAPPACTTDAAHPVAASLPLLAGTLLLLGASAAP
mIAP act – activators of mouse IAP, primary screen, biochemical, luminescence, uHTS; intestinal alkaline phosphatase [Mus musculus]; AID 2805, 2010; hit rate 0.24% among 330,000; muIAP, CDP-Star luminescence, 30 min; stronger effect = higher value; 1 = vehicle-only enzyme signal, 0 = enzyme-free wells; activation factor at 10 µM;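 active = activation factor of at least 2 at 20 µM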
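Assay system: mouse IAP enzyme; reagent: chemiluminescent substrate CDP-Star; dosing: test compounds delivered from DMSO solution; schedule: 30 min at room temperature; measured by: luminescence from enzymatic CDP-Star hydrolysis; controls: DMSO-only wells and no-enzyme negative control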
mIAP block – inhibitors of mouse IAP, primary screen, biochemical, luminescence, uHTS. intestinal alkaline phosphatase [Mus musculus]. purified mouse IAP, CDP-Star luminescence, 30 min. inhibition, % at 10 µM. hit rate 0.2% among 330,000. AID 2806, 2010;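 active = inhibition of at least 40% at 10 µM in the primary screen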;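 note: plate controls were DMSO with enzyme for no effect and no enzyme wells for full effect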
bIAP inh – bovine intestinal alkaline phosphatase inhibitors, primary screen, selectivity assay for TNAP inhibitor project, biochemical, bovine IAP, CDP-star luminescence | alkaline phosphatase, intestinal [Bos taurus] | purified bovine IAP, 30 min | inhibition, % at 20 µM | 190,000 tested, under 10 active | AID 1019, 2008;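 active = over 50% inhibition of intestinal alkaline phosphatase at 20 µM in the single-dose screen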
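Assay system: bovine IAP enzyme; medium: DEA buffer 100 mM, pH 9.8, with MgCl2 1.0 mM, ZnCl2 0.02 mM; doses: 20 µM single dose; incubation: enzyme reaction for 30 min at room temperature; detection: CDP-star luminescence signal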
bIAP activator – bovine intestinal alkaline phosphatase activators, primary screen, biochemical, bovine IAP, CDP-star luminescence; alkaline phosphatase, intestinal [Bos taurus]; purified bovine IAP, 30 min; stronger effect = higher value; fold of DMSO-control signal, blank-subtracted; activation factor at 20 µM; hit rate 0.17% among 200,000; AID 1016, 2008;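 active = activation factor of 2 or more at 20 µM, a signal rise over negative controls twice the positive control's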
hIAP block – human IAP inhibitors, primary screen, biochemical, luminescence, uHTS; purified IAP, CDP-Star luminescence, 30 min; Intestinal-type alkaline phosphatase (Homo sapiens), P09923; inhibition, % at 10 µM; hit rate 0.12% among 330,000; AID 2544, 2010;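 active = inhibition reaching a set limit with compound at 10 µM in the primary screen, cut at about 35% in these data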;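 note: plate controls were DMSO wells with enzyme for no effect and no-enzyme buffer wells for full effect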
mIAP inh conf – inhibitors of mouse IAP, confirmation, biochemical, luminescence, single concentration | hit rate 4.7% among 11,000 | inhibition, % at 10 µM | shares compounds with mIAP block | purified mouse IAP, CDP-Star luminescence, 30 min;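 active = inhibition of at least 40% at 10 µM in either of the two replicates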;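 note: plate controls were DMSO wells with enzyme for no effect and buffer wells lacking enzyme for full effect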
Starred values were filed as active, the others as inactive; . = no result shown; ! = a repeat was not active. The list is not random: actives were taken first. Their share in the collection is about 0.72%.

SMILES | hIAP activ | mIAP act | mIAP block | bIAP inh | bIAP activator | hIAP block | mIAP inh conf
Cc1ccc(SCc2nc3ccccc3n2CC(=O)Nc2ccc(Cl)cc2)cc1 | 1 | 2.7* | -175 | -15 | 1.2 | -2 | -86
C[C@H](CO)N1C[C@H](C)[C@@H](CN(C)S(=O)(=O)c2ccc(F)cc2)Oc2ccc(NC(=O)NC3CCCCC3)cc2C1=O | 1.3 | 4.2* | -317 | . | . | -27 | -120
CCn1c(CNc2nc3ccccc3n2C(C)C)nc2ccccc21 | 1.2 | 2* | -100 | -210 | 3.1* | -21 | -97
O=C(Nc1ccc(F)cc1)Nc1cc(S(=O)(=O)N2CCOCC2)ccc1N1CCCC1 | 1.1 | 1.7 | -71 | -63 | 1.6 | -8 | .
COc1cccc(NC(=O)NC2CCCc3ccccc32)c1 (stereo not given) | 1 | 2.8* | -184 | -9 | 1.1 | 0 | -174
COC(=O)c1sc2nc(-c3ccco3)ccc2c1N | 0.94 | 0.48 | 52* | 3 | 1 | 6 | 53*
Cc1cccc(-c2n[nH]c(=S)n2/N=C/C=C/c2ccco2)c1 | 1.1 | 0.54 | 46* | . | . | -8 | 53*
O=C(CNS(=O)(=O)c1ccc([N+](=O)[O-])cc1)N/N=C/c1ccc(O)cc1O | 1.9 | 0.6 | 40* | . | . | -85 | 42*
CCC1CCC(NC(=O)Nc2cccc(OC)c2)CC1 (stereo not given) | 1.2 | 2.2* | -120 | -14 | 1.1 | -19 | -137
O=c1[nH]c2ccc(S(=O)(=O)N3CCCCC3)cc2o1 | 0.96 | 0.2 | 80* | 11 | 0.9 | 4 | 74*
CCS(=O)(=O)n1nc(-c2ccco2)nc1SC | 0.99 | 0.78 | 22 | 6 | 0.9 | 1 | 36*
COc1cccc(OCCNc2cc(Cl)ccc2[N+](=O)[O-])c1 | 1.1 | 0.88 | 12 | . | 0.4 | -5 | .
Cc1cc(-c2ccc(N=Nc3c(S(=O)(=O)O)cc4cc(S(=O)(=O)O)cc(N)c4c3O)c(C)c2)ccc1N=Nc1c(S(=O)(=O)O)cc2cc(S(=O)(=O)O)cc(N)c2c1O | 0.72 | 0.23 | 77* | . | . | 28 | 83*
CC(=O)N1N=C(c2ccccc2)CC1c1cccs1 (stereo not given) | 1.1 | 0.99 | 1 | . | . | -15 | .
COc1ccc(NC(=O)CN(C)CC(=O)N2CCCCCC2)cc1 | 1.1 | 0.95 | 4 | . | . | -13 | .
O=C(Cc1coc2ccc3ccccc3c12)Nc1nccs1 | 1 | 1.1 | -7 | 2 | 1 | -4 | .
C#CCOCCOCCOCCNc1nc(N2CCN(C(=O)CCCCCCCCCCNC(=O)[C@H]([C@@H](C)CC)n3cc(CCCCCN)nn3)CC2)nc(N2CCN(C(=O)CCCCCCCCCCNC(=O)[C@H](CO)n3cc(CCCCCN)nn3)CC2)n1 | 0.97 | 2.1* | -110 | . | . | 3 | -151
O=S(=O)(NCC1CCCN(Cc2ccccc2O)C1)c1cccc2cccnc12 (stereo not given) | 1.1 | 0.94 | 6 | . | . | -5 | .
O=C(Cn1nc(-c2ccccc2)ccc1=O)N1CCCCC1 | 1.1 | 1.1 | -8 | . | . | -11 | .
CCn1cc(CN2CCC(C(=O)Nc3cccc(-c4cccc(F)c4)c3)CC2)cn1 | 1 | 2* | -104 | . | . | -3 | -166
COc1ccc(CNC(=O)CSc2nnc(C)s2)cc1 | 0.92 | 0.99 | 0 | 10 | 0.9 | 8 | .
O=C(COC(=O)COc1ccccc1)Nc1ncc([N+](=O)[O-])s1 | 1.3 | 0.37 | 63* | . | . | -28 | 69*
COC(=O)c1ccc(NC(=O)Nc2cccc(F)c2)cc1 | 1 | 2.6* | -160 | 11 | 0.9 | -1 | -97
COc1cc(C=C2C(=O)c3ccccc3C2=O)ccc1O | 0.68 | 0.73 | 27 | . | . | 32 | .
CCOc1ccc(-c2c(C(=O)N/N=C/c3c[nH]c4ccccc34)nnn2-c2nonc2N)cc1 | 0.94 | 1 | 0 | . | . | 6 | .
SMILES | hIAP activ | mIAP act | mIAP block | bIAP inh | bIAP activator | hIAP block | mIAP inh conf
CCN(C1=NS(=O)(=O)c2ccccc21)N(CC)S(=O)(=O)c1ccc(C)cc1 | 1 | 0.79 | 21 | 9 | 0.9 | -4 | .
Cc1ccc(NC(=O)CCNS(=O)(=O)c2ccc3[nH]c(=O)oc3c2)c(C)c1 | 1.1 | 0.7 | 30 | . | . | -5 | .
CCCc1cc(=O)oc2cc(OCC(=O)N3CCN(C(=O)C4COc5ccccc5O4)CC3)ccc12 (stereo not given) | 1 | 0.9 | 10 | . | . | -2 | .
Cc1ccc(NC(=O)COCC(=O)Nc2ccc(F)cc2)cc1 | 1 | 1 | -3 | . | . | -1 | .
Cc1cc(C)cc(NC(=O)Cn2c(-c3ccccc3Cl)nc3ccccc32)c1 | 1.1 | 2.8* | -179 | -13 | 1.1 | -10 | -148
O=C1/C(=C/c2ccc(O)c([N+](=O)[O-])c2)SC(=S)N1Cc1ccccc1 | 1 | 0.73 | 26 | 42 | 0.6 | -2 | .
NC(=O)c1sc2nc(-c3cccnc3)ccc2c1N | 0.86 | 0.99 | 1 | . | . | 14 | .
COc1cccc(-c2csc(NC(=O)C3CC3)n2)c1 | 1.1 | 1.1 | -7 | -18 | 1.2 | -6 | .
COC(=O)C1=C(C)N(CCCC(=O)O)C(=O)NC1c1ccc(Br)cc1 (stereo not given) | 0.89 | 1 | -2 | . | . | 12 | .
N=C1S/C(=C\c2ccco2)C(=O)N1c1nccs1 | 1.1 | 0.4 | 60* | -10 | 1.1 | -15 | 65*
C[C@@H]1O[C@@H](O[C@H]2[C@H](O)[C@@H](O)[C@H](Oc3c(-c4ccc(O)c(O)c4)oc4cc(O)cc(O)c4c3=O)O[C@@H]2CO)[C@H](O)[C@H](O)[C@H]1O | 0.79 | 0.42 | 58* | . | . | 22 | 48*
O=C(COC(=O)c1cc(=O)[nH]c2ccccc12)NCc1ccccc1Cl | 1 | 1.2 | -23 | . | . | 0 | .
CCN(Cc1ccccc1)C(c1cc2cc(C)ccc2[nH]c1=O)c1nnnn1CCOC (stereo not given) | 1.1 | 0.44 | 56* | 16 | 0.8 | -13 | 57*
Cc1cc(-c2ccccc2)n(-c2ccccc2)n1 | 1.2 | 0.28 | 72* | . | . | -21 | 85*
C=CCSC1=N/C(=C\c2sccc2C)C(=O)S1 | 0.89 | 0.81 | 19 | 14 | 0.9 | 11 | .
CCN(Cc1ccccc1)c1ccc(N=Nc2nn(C)c(C)c2[N+](=O)[O-])cc1 | 0.65 | 0.66 | 34 | 6 | 0.9 | 35 | .
COc1ccc(OC)c(NC(=O)CN2C(=O)C(C)N(c3ccc(C)cc3)C2=O)c1 (stereo not given) | 1.2 | 1.1 | -7 | . | . | -16 | .
CCc1ccc(OCC(=O)NC(C)C)cc1 | 1.2 | 1.1 | -9 | -10 | 1.1 | -18 | .
COc1cccc(NC(=O)Nc2ccc(C)c(Cl)c2)c1 | 1.3 | 4.1* | -309 | -2 | 1 | -27 | -117
O=C(N/N=C/c1ccc([N+](=O)[O-])o1)c1ccc(NS(=O)(=O)c2cccs2)cc1 | 1.1 | 0.5 | 50* | . | . | -8 | 59*
Cc1ccc(C)c(S(=O)(=O)Nc2ccc(O)c(Sc3ncn[nH]3)c2)c1 | 1.2 | 0.25 | 75* | . | . | -17 | 82*
